Test results reported in ChEMBL document CHEMBL1649368, “Novel isatinyl thiosemicarbazones derivatives as potential molecule to combat HIV-TB co-infection” (Eur J Med Chem, 2011).
pEC50, pIC50: −log10 of the molar value. ≈ marks a conversion by molar mass, not a printed value.

Assays:
[1] = system: Human immunodeficiency virus 1; test: Antiviral activity against HIV1 3B infected in human MT4 cells assessed as protection against virus-induced cytopathogenicity after 5 days by microtiter plate analysis; assay type: functional, organism-based; conditions: Human immunodeficiency virus 1, 3B, MT4, 120 h
In short: (§1)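 MT-4 cells were grown in RPMI-1640 DM with 10% heat-inactivated calf serum and gentamicin. HIV-1 IIIB (100 CCID50) or mock infection was run in parallel with compounds in triplicate, at 37 °C and 5% CO2 for 5 days. Viability was read by MTT spectrophotometry. EC50 was the 50% reduction in virus cytopathic effect; CC50 was the 50% loss of mock-infected cell viability.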

[2] = Cytotoxicity against human MT4 cells after 5 days by spectrophotometry; assay type: cell-based; in short: as §1
[3] = system: Mycobacterium tuberculosis; test: Antimycobacterial activity against Mycobacterium tuberculosis H37Ra by agar dilution method; assay type: functional
In short: (§2)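 Log-phase MTB was tested by agar dilution on Middlebrook 7H11 with OADC, following NCCLS guidance. MIC was the lowest concentration giving complete growth inhibition, determined in triplicate.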

[4] = target: T1, Isocitrate lyase (Mycobacterium tuberculosis) (UniProt P9WKK7); test: Inhibition of Mycobacterium tuberculosis isocitrate lyase […]
T1 sequence (whole entry): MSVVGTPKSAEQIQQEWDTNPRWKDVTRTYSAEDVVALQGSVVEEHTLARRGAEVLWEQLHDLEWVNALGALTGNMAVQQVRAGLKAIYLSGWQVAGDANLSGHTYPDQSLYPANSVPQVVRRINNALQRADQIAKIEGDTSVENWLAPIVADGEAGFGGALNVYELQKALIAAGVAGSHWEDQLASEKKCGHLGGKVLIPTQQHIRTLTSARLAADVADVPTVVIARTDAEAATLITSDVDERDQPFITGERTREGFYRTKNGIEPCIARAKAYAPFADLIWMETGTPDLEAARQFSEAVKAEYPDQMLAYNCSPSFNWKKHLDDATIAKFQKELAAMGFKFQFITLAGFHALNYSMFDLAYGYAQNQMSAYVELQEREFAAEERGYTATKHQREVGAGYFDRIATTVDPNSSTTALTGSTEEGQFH
In short: (§3)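 Isocitrate lyase activity was measured at 37 °C as glyoxylate-phenylhydrazone formation from isocitrate with phenylhydrazine, MgCl2 and 2-mercaptoethanol in potassium phosphate buffer. After 10 min the mixture was diluted and absorbance read at 324 nm. Test compounds were added from a 10 mM solution; the 3-nitropropionic acid reference came from a 100 mM solution. % inhibition = (control − test)/control × 100.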

[5] = target: Human immunodeficiency virus type 1 reverse transcriptase (Human immunodeficiency virus 1, UniProt Q72547); test: Inhibition of HIV1 reverse transcriptase
In short: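 The radiometric reaction used wild-type RT in 50 mM Tris-HCl pH 7.8 with DTT, glutathione, EDTA, KCl, MgCl2, BSA, Triton X-100, poly(rC)·oligo(dG) template/primer and [3H]dGTP. It ran 15 min at 37 °C, was stopped with carrier DNA, pyrophosphate and TCA, and held on ice 30 min.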

[6] = system: Mycobacterium tuberculosis; test: Antimycobacterial activity against Mycobacterium tuberculosis H37Ra assessed as inhibition of bacterial growth in log phase by agar dilution method; assay type: functional; in short: as §2
[7] = system: Mycobacterium tuberculosis; test: Antimycobacterial activity against Mycobacterium tuberculosis H37Ra assessed as inhibition of bacterial growth in dormant phase; assay type: functional
In short: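 MTB grown in 7H9 with glycerol, OADC and Tween 80 at 37 °C with rolling to OD600 ~0.6, then washed and held in PBS 6 weeks at 37 °C. Starved cells (~1×10^7 in 1 mL PBS) were exposed to compounds in DMSO at various concentrations for 7 days with shaking. After washing, dilutions were plated on antibiotic-free 7H11 and counted after 4 weeks. MIC was complete growth inhibition, in triplicate.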

[8] = target: T1, Isocitrate lyase (Mycobacterium tuberculosis); test: Inhibition of Mycobacterium tuberculosis isocitrate lyase at 100 mM; in short: as §3

| SMILES | pEC50 [1] | CC50 at 120 h [2] [µM] | MIC [3] [µM] | inhibition [4] [%] | pIC50 [5] | MIC [6] [µM] | MIC [7] [µM] | inhibition [8] [%] |
| --- | --- | --- | --- | --- | --- | --- | --- | --- |
| CONC(=S)N/N=C1\C(=O)N(CN2CCN(c3cc4c(cc3F)c(=O)c(C(=O)O)cn4C3CC3)CC2)c2ccc(C)cc21 | 5.04 | 232 | 0.66 (≈ 0.401 µg/mL) | 63.4 |  |  |  |  |
| O=C1/C(=N\NC(=S)NO)c2cc(F)ccc2N1CN1CCN(c2ccc(Cl)cc2)CC1 | 5.16 | 194 | 3.37 (≈ 1.56 µg/mL) | 18.5 |  |  |  |  |
| CONC(=S)N/N=C1\C(=O)N(CN2CCN(c3ccc(Cl)cc3)CC2)c2ccc(Cl)cc21 | 5.61 | 229 | 6.34 (≈ 3.13 µg/mL) | 6.38 | 6.60 | 6.82 (≈ 3.37 µg/mL) | 27.3 (≈ 13.5 µg/mL) |  |
| CCN(CC)CN1C(=O)/C(=N\NC(=S)NOC)c2cc(C)ccc21 | 4.27 | 573 | 8.96 (≈ 3.13 µg/mL) | 18.9 |  |  |  |  |
| CONC(=S)N/N=C1\C(=O)N(CN2CCN(c3ccc(OC)cc3)CC2)c2ccc(C)cc21 | 5.01 | 324 | 6.68 (≈ 3.13 µg/mL) | 23.3 |  | 0.16 (≈ 0.075 µg/mL) | 9.74 (≈ 4.56 µg/mL) |  |
| CONC(=S)N/N=C1\C(=O)N(CN2CCOCC2)c2ccc(F)cc21 | 4.54 | 274 | 4.25 (≈ 1.56 µg/mL) | 15.9 |  | 3.37 (≈ 1.24 µg/mL) | 13.5 (≈ 4.95 µg/mL) |  |
| CONC(=S)N/N=C1\C(=O)N(CN2CCN(c3c(F)cc4c(=O)c(C(=O)O)cn(C5CC5)c4c3OC)CC2C)c2ccc(C)cc21 (stereo unspecified) | 5.73 | 154 | 0.31 (≈ 0.202 µg/mL) |  |  | 0.31 (≈ 0.202 µg/mL) | 17.8 (≈ 11.6 µg/mL) |  |
| CONC(=S)N/N=C1\C(=O)N(CN2CCN(c3ccc(Cl)cc3)CC2)c2ccc(C)cc21 | 5.77 | 300 | 3.3 (≈ 1.56 µg/mL) | 9.49 | 4.94 | 0.65 (≈ 0.307 µg/mL) | 20.4 (≈ 9.64 µg/mL) |  |
| CCn1cc(C(=O)O)c(=O)c2cc(F)c(N3CCN(CN4C(=O)/C(=N\NC(=S)NO)c5cc(F)ccc54)C(C)C3)c(F)c21 (stereo unspecified) | 5.00 | 187 | 0.65 (≈ 0.401 µg/mL) |  |  | 0.65 (≈ 0.401 µg/mL) | 36.9 (≈ 22.8 µg/mL) |  |
| O=C(O)CC[N+](=O)[O-] |  |  |  |  |  |  |  | 66 |
| CONC(=S)N/N=C1\C(=O)N(CN2CCN(c3ccc(Cl)cc3)CC2)c2ccc(F)cc21 | 5.42 | 347 | 3.27 (≈ 1.56 µg/mL) | 28.4 | 4.78 | 0.67 (≈ 0.32 µg/mL) | 42.1 (≈ 20.1 µg/mL) |  |
| Cc1ccc2c(c1)/C(=N/NC(=S)NO)C(=O)N2CN1CCN(c2ccc(Cl)cc2)CC1 | 5.21 | 335 | 6.82 (≈ 3.13 µg/mL) | 11 | 4.63 |  |  |  |
